Results taken from ChEMBL document CHEMBL1139595, “Inhibition of IKK-2 by 2-[(aminocarbonyl)amino]-5-acetylenyl-3-thiophenecarboxamides” (Bioorg Med Chem Lett, 2005).

Key:
[1] = Lethal concentration towards rheumatoid arthritis-derived synovial fibroblasts using Alamar Blue reagent; assay type: functional; conditions: Homo sapiens; read-out: LC50 (the source's name)
How it was run: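 Primary RASF from knee synovectomy tissue, cultured in DMEM high glucose with 15% bovine serum; 1.5×10^4 cells/well in 1% serum, pre-treated 1 h with seven-point inhibitor doses in 0.2% Me2SO, then stimulated overnight with 1 ng/mL IL-1β. After removing the supernatant, Alamar Blue added, 2.5 h at 37 °C, 5% CO2; fluorescence read, LC50 derived.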

[2] = target: T1, Inhibitor of nuclear factor kappa-B kinase subunit beta (Homo sapiens) (UniProt O14920); experiment: Ratio of inhibitory concentration of rheumatoid arthritis-derived synovial fibroblasts to human recombinant I-kappa-B-kinase 2; assay type: functional
T1 sequence (whole entry): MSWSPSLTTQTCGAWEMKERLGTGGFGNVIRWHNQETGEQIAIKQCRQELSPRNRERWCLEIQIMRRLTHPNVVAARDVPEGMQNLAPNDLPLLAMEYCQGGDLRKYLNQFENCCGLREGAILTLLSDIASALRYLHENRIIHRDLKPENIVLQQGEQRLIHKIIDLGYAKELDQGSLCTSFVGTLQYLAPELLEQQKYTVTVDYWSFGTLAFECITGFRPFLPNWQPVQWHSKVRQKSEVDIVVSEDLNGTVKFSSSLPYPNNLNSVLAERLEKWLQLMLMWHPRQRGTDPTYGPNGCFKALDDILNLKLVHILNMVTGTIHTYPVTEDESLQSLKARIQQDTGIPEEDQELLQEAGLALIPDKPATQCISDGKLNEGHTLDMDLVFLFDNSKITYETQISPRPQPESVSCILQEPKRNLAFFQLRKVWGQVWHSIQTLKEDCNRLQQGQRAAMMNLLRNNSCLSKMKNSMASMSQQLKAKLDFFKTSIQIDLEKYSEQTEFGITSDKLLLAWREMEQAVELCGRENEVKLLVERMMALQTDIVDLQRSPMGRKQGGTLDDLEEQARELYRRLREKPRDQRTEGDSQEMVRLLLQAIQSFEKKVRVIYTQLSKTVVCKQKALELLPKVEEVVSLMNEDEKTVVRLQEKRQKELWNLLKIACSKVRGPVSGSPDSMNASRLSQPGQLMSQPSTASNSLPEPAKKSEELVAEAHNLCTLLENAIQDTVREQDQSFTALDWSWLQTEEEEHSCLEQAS

[3] = Inhibitory concentration against interleukin-8 production in rheumatoid arthritis-derived synovial fibroblasts (RASFs) from 2 experiments; assay type: functional; conditions: Homo sapiens
How it was run: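 Primary RASF from knee synovectomy tissue, grown in DMEM high glucose with 15% bovine serum and gentamicin. 1.5×10^4 cells/well attached overnight, moved to DMEM with 1% serum. Pre-treated 1 h with a seven-point dose series in 0.2% Me₂SO, then stimulated overnight with 1 ng/mL IL-1β. IL-8 in supernatant measured by ELISA; IC50 from curve.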

[4] = target: T2, Inhibitor of nuclear factor kappa-B kinase subunit beta (Homo sapiens, UniProt O14920); experiment: Inhibitory concentration against human recombinant I-kappa-B-kinase 2 from 3 experiments
T2 sequence (O14920 whole entry): T1 sequence (whole entry)

Row | SMILES | CC50 [1] [nM] | Ratio [2] | IC50 [3] [nM] | IC50 [4] [nM]
1 | NC(=O)Nc1sc(C#Cc2csc(CO)c2)cc1C(N)=O | > 30000 | 5.8 | 1130 | 195
2 | NC(=O)Nc1sc(C#Cc2cccc(NC(=O)c3cccnc3)c2)cc1C(N)=O | – | – | – | 557
3 | NC(=O)Nc1sc(C#Cc2cccc(N)c2)cc1C(N)=O | – | – | – | 709
4 | CC(=O)Nc1cccc(C#Cc2cc(C(N)=O)c(NC(N)=O)s2)c1 | – | – | – | 964
5 | Cc1ccccc1C#Cc1cc(C(N)=O)c(NC(N)=O)s1 | – | – | – | 716
6 | CCC(O)c1cc(C#Cc2cc(C(N)=O)c(NC(N)=O)s2)cs1 (stereo not drawn) | – | – | – | 465
7 | NC(=O)Nc1sc(C#Cc2ccccc2Cl)cc1C(N)=O | – | – | – | 1010
8 | NC(=O)Nc1sc(C#Cc2cccc(NC(=O)C(F)(F)F)c2)cc1C(N)=O | – | – | – | 980
9 | NC(=O)Nc1sc(C#Cc2cccc(NC(=O)c3ccccn3)c2)cc1C(N)=O | – | – | – | > 20000
10 | NC(=O)Nc1sc(C#Cc2ccccc2F)cc1C(N)=O | – | – | – | 620
11 | NC(=O)Nc1sc(C#Cc2cccc(NC(=O)c3ccncc3)c2)cc1C(N)=O | – | – | – | 1850
12 | NC(=O)Nc1sc(C#CC2CC2)cc1C(N)=O | > 30000 | 11 | 3060 | 273
13 | N#Cc1cc(C#Cc2cc(C(N)=O)c(NC(N)=O)s2)cs1 | > 30000 | 2.5 | 832 | 333
14 | NC(=O)Nc1sc(C#Cc2cccc(F)c2)cc1C(N)=O | > 30000 | 5 | 1650 | 331
15 | NC(=O)Nc1sc(C#Cc2ccsc2)cc1C(N)=O | > 30000 | 2.8 | 1180 | 420
16 | CN(C)CC(=O)Nc1cccc(C#Cc2cc(C(N)=O)c(NC(N)=O)s2)c1 | – | – | – | 1880
17 | NC(=O)Nc1sc(C#Cc2cccc(O)c2)cc1C(N)=O | 2720 | 1.9 | 576 | 303
18 | CS(=O)(=O)Nc1cccc(C#Cc2cc(C(N)=O)c(NC(N)=O)s2)c1 | > 30000 | 28 | 12900 | 454
19 | CC(C)C(O)c1cc(C#Cc2cc(C(N)=O)c(NC(N)=O)s2)cs1 (stereo not drawn) | – | – | – | 563
20 | COC(=O)NCCC(=O)Nc1cccc(C#Cc2cc(C(N)=O)c(NC(N)=O)s2)c1 | – | – | – | 4400
21 | NC(=O)Nc1sc(C#Cc2cccc(NC(=O)c3ccccc3)c2)cc1C(N)=O | – | – | – | 704
22 | NC(=O)c1sc(-c2ccsc2)cc1N | – | – | – | 11200
